According to ChEMBL document CHEMBL3769349, “Antiretroviral (HIV-1) activity of azulene derivatives” (Bioorg Med Chem, 2016):
pIC50: −log10 of the molar value. Active and inactive are the calls of the source.

Columns and labels:
[1] = Cytotoxicity against human U2OS cells assessed as cell viability at highest non-toxic concentration
[2] = test system: Human immunodeficiency virus 1; test: Antiretroviral activity against HIV-1 based virus like particles infected in U2OS cells assessed as Gluc activity at highest non-toxic concentration; type: functional
[3] = Cytotoxicity against human U2OS cells; type: cell-based
How it was run: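 Cytotoxicity measured by real-time impedance monitoring (xCELLigence RTCA DP) in U2OS cells kept in IMDM with 10% FBS and Pen/Strep. Compounds tested at several concentrations. Viability compared with 0.5% DMSO vehicle-treated cells. Highest non-toxic concentration defined as the level lowering viability by less than 20%.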

[4] = test system: Human immunodeficiency virus 1; test: Antiretroviral activity against HIV-1 based virus like particles infected in U2OS cells; type: functional, organism-based; conditions: Human immunodeficiency virus 1, U2OS
[5] = Selectivity index, ratio of CC50 for human U2OS cells to IC50 for HIV-1 based virus like particles infected in U2OS cells; type: functional
[6] = Cytotoxicity against human TZM-bl cells; type: cell-based
[7] = Selectivity index, ratio of CC50 for human TZM-bl cells to IC50 for HIV-1 infected in TZM-bl cells; type: functional
[8] = test system: Human immunodeficiency virus 1; test: Antiretroviral activity against HIV-1 infected in TZM-bl cells after 48 hrs by luciferase assay; conditions: Human immunodeficiency virus 1, TZM-bl
[9] = biological target: Human immunodeficiency virus type 1 reverse transcriptase (Human immunodeficiency virus 1) (UniProt Q72547); test: Inhibition of recombinant HIV-1 reverse transcriptase at 500 uM using 234 nt long RNA template after 10 mins by liquid scintillation analysis
How it was run: (§1)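 Cell-free DNA polymerase assay with recombinant HIV-1 reverse transcriptase (1 unit). Nucleotides: dATP/dGTP/dTTP, cold dCTP and [³³P]dCTP. Enzyme and compound preincubated 10 min at room temperature. Synthesis started with annealed 234-nt RNA template/18-nt DNA primer. Filter-bound radioactivity counted by liquid scintillation. DMSO served as negative control.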

[10] = biological target: Human immunodeficiency virus type 1 reverse transcriptase (Human immunodeficiency virus 1, UniProt Q72547); test: Inhibition of recombinant HIV-1 reverse transcriptase using 234 nt long RNA template after 10 mins by liquid scintillation analysis; how it was run: as §1

SMILES | viability [1] | Activity [2] | further results
N#Cc1cccc(-c2ccc3cccccc2-3)c1 | 80% | 63% | 
c1ccc(-c2cc(-c3ccccc3)c3cccccc2-3)cc1 | 80% | 124% | 
Oc1cc2cccccc-2c1 | 80% | 51% | CC50 [3]: 26.8 µM; pIC50 [4]: 5.66; Ratio CC50/IC50 [5]: 12.2; CC50 [6]: 60 µM; Ratio CC50/IC50 [7]: 7; pIC50 [8]: 5.07
Clc1cc(N2CCOCC2)c2cccccc1-2 | 80% | 98% | 
Clc1cc(-c2ccncc2)c2cccccc1-2 | 80% | 36% | 
CCOC(=O)c1c2cccccc-2c(C(=O)OCC)c1O | 80% | 3.5% | inhibition [9]: Active; CC50 [3]: 72.2 µM; pIC50 [4]: 5.36; Ratio CC50/IC50 [5]: 16.4; CC50 [6]: 65 µM; Ratio CC50/IC50 [7]: 3; pIC50 [10]: 3.98; pIC50 [8]: 4.70
Cc1cc(S(=O)(=O)[O-])c2c(C)ccc(C(C)C)cc1-2.[Na+] [SODIUM GUALENATE] | 91% | 154% | 
CCOC(=O)c1ccc(-c2cc(C(=O)OCC)c3cccccc2-3)o1 | 83% | 70% | 
Cc1ccnc2c1NC(=O)c1cccnc1N2C1CC1 [NEVIRAPINE] |  | 0.01% | 
CCOC(=O)c1ccc2cccccc1-2 | 85% | 52% | pIC50 [4]: < 4.12
Brc1cc(Br)c2cccccc1-2 | 96% | 36% | 
Clc1cc(Br)c2cccccc1-2 | 101% | 32% | 
CCOC(=O)c1c(O)cc2cccccc1-2 | 89% | 6.4% | CC50 [3]: 344 µM; pIC50 [4]: 5.00; Ratio CC50/IC50 [5]: 34.1; CC50 [6]: 260 µM
O=C(O)c1cccc(-c2cc(Cl)c3cccccc2-3)c1 | 92% | 103% | 
Clc1c2cccccc-2c(Cl)c1-c1cncnc1 | 80% | 141% | 
Cc1ccc(C(C)C)cc2c(C)ccc1-2 [GUAIAZULEN] | 106% | 48% | 
CCOC(=O)c1ncc(-c2ccc3cccccc2-3)cc1F | 86% | 80% | 
Clc1cc(-c2ccccc2)c2cccccc1-2 | 88% | 94% | 
